In data set [1] the target is Histamine H3 receptor (Homo sapiens, UniProt Q9Y5N1). The data set is described as follows: Displacement of [3H]N-alpha-methylhistamine from human recombinant histamine H3 receptor expressed in HEK293 cells. Type of data set: cell-based.
The target of data set [2] is hERG (KCNH2) (Homo sapiens, UniProt Q12809). The data set is described as follows: in vitro.
Data set [3] deals with Mus musculus. Nature of the data set: Ex vivo displacement of [3H]N-alpha-methylhistamine from histamine H3 receptor in ICR mouse at 10 mg/kg, po by receptor occupancy assay relative to control. The data set is classed as functional. The method in brief:
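ICR mice dosed orally at 10 mg/kg. Cortex dissected 4 h after dosing and homogenized in ice-cold 50 mM Na2HPO4–KH2PO4 buffer pH 6.8, then frozen at −80 °C for at least 12 h. Protein measured by BCA. Incubation 30 min at room temperature, in quadruplicate. Stopped by filtration on PEI-presoaked GF/B plates and counted. Specific binding calculated as total minus nonspecific.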

Data set [4] deals with Histamine H3 receptor (Mus musculus, UniProt P58406). Nature of the data set: Displacement of [3H]N-alpha-methylhistamine from mouse brain histamine H3 receptor.
Histamine H3 receptor (Mus musculus, UniProt P58406), sequence (P58406 whole entry): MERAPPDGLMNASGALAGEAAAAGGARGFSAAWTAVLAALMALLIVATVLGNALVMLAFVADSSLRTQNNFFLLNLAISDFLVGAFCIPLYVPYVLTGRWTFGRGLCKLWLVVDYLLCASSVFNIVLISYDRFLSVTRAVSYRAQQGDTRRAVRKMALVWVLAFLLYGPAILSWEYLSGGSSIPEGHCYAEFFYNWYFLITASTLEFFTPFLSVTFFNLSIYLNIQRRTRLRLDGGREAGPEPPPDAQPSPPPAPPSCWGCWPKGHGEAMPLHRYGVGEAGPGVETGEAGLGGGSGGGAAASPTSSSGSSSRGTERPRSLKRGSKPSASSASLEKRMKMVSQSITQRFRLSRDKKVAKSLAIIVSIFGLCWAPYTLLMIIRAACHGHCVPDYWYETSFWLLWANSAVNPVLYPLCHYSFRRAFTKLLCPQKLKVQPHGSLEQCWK
Data set [5] is described as follows: in vivo. Particulars: rat, plasma, po, 10 mg/kg.
Data set [6] is described as follows: Cmax in rat. Type of data set: ADME, organism-based. Particulars: in vivo. Put shortly:
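Rats dosed orally at 10 mg/kg. Cmax taken from the plasma profile.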

Data set [7] is described as follows: Cmax in monkey. Type of data set: ADME, organism-based, Macaca mulatta. The settings on record: rhesus monkey, in vivo. The method in brief: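 Monkeys dosed orally at 3 mg/kg. Cmax taken from the plasma profile.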
The nature of data set [8]: AUC (0 to 24 hrs) in monkey at 3 mg/kg, po. Type of data set: ADME, organism-based, Macaca mulatta. Further details: time < 24 hr, dose 3 mg/kg, route oral. Particulars: rhesus monkey, plasma. Put shortly:
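Monkeys dosed orally at 3 mg/kg. AUC calculated over 0–24 h.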

Data set [9] is described as follows: in vivo. Particulars: ICR, mouse, brain/plasma, po, 30 mg/kg.
The test system of data set [10] is Mus musculus. Nature of the data set: Ex vivo displacement of [3H]N-alpha-methylhistamine from histamine H3 receptor in ICR mouse at 10 mg/kg, po by receptor occupancy assay relative to control.
In data set [11] the target is Histamine H3 receptor (Cavia porcellus, UniProt Q9JI35). The data set is described as follows: Antagonist activity at guinea pig jejunum histamine H3 receptor by electric field stimulation assay. Particulars: read-out: pA2 (converted). The data set is classed as functional, tissue-based.
Histamine H3 receptor (Cavia porcellus, UniProt Q9JI35), sequence (Q9JI35 whole entry): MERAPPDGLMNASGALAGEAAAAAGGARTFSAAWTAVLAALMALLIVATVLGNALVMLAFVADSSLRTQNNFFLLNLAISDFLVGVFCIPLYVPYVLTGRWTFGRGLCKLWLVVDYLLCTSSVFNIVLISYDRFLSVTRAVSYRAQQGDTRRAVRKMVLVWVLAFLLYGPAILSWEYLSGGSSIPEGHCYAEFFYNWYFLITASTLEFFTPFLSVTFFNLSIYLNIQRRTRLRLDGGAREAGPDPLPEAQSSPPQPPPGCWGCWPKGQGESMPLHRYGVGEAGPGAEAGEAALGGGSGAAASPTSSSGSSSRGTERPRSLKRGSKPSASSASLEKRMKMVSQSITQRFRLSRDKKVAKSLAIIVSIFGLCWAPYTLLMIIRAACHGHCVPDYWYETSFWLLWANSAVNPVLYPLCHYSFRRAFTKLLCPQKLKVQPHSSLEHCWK

Histamine H3 receptor (Homo sapiens, UniProt Q9Y5N1), sequence (Q9Y5N1 whole entry): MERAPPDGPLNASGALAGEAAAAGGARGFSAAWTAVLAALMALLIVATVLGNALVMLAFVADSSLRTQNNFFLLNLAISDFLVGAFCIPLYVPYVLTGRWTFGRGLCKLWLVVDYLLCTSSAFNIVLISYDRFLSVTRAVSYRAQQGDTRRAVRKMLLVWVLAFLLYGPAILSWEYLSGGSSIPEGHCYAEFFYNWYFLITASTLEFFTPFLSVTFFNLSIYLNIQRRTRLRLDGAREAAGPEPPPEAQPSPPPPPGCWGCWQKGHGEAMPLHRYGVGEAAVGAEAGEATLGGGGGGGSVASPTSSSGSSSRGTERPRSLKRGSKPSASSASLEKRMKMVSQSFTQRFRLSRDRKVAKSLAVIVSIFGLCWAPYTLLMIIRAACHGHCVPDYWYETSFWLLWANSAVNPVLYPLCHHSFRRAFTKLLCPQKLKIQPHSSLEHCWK
hERG (KCNH2), sequence (Q12809 whole entry): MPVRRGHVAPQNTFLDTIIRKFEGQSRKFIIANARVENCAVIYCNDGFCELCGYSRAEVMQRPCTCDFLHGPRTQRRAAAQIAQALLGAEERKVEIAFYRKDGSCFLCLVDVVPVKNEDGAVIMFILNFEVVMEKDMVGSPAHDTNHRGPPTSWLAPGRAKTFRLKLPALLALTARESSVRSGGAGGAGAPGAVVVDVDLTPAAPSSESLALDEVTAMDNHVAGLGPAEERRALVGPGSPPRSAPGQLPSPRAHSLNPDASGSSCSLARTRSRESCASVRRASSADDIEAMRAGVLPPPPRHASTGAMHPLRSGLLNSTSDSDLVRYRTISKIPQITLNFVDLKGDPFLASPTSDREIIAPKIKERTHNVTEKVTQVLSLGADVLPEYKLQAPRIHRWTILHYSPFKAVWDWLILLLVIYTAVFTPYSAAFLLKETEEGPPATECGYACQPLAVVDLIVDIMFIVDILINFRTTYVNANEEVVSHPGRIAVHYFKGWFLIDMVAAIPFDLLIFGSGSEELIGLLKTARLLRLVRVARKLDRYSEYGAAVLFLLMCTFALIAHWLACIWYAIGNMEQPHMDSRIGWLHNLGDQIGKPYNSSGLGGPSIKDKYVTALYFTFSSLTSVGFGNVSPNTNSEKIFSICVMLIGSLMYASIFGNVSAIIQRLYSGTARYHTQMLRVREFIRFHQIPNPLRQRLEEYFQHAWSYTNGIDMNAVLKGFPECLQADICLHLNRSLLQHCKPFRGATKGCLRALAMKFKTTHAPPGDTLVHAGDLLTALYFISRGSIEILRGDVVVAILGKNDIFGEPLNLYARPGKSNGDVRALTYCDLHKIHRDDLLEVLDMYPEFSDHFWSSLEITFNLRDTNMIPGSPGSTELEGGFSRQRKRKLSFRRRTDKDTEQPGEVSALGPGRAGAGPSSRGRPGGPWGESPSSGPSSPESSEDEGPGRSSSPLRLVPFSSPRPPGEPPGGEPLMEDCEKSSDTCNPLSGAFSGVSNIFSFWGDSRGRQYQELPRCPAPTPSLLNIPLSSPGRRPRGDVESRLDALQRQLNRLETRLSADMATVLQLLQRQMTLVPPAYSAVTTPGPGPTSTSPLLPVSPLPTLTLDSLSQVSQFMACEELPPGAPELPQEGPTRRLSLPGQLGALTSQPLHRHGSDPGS

`Clc1ccc2nc(N3CCC(N4CCCCC4)CC3)sc2n1`: in data set [1], the inhibitory constant (Ki) came out at 1.7 µM. The compound `COc1cc(-c2cnc3nc(N4CCC(N5CCCCC5)CC4)sc3c2)ccn1` displayed an inhibition at 10 µM in data set [2] of 98%. As to `N#Cc1ccc(-c2cc3sc(N4CCC(N5CCCCC5)CC4)nc3cn2)cc1`, in [1], the inhibition constant (Ki) worked out at 0.126 µM.

Consider `COc1cccc(-c2cnc3nc(N4CCC(N5CCCCC5)CC4)sc3c2)c1`, for which the Ki in data set [1] was 0.14 µM. `CC(=O)c1cccc(-c2cnc3nc(N4CCC(N5CCCCC5)CC4)sc3c2)c1`: the Ki in data set [1] was found to be 0.033 µM. The same measure, in the same setting: to `CC(=O)Nc1cc2sc(N3CCC(N4CCCCC4)CC3)nc2cn1` belongs 0.053 µM.

For the compound `Nc1cnc(-c2cnc3nc(N4CCC(N5CCCCC5)CC4)sc3c2)cn1`, in [2], testing at 10 µM gave an inhibition of 20%. With `CC(=O)Nc1ccc(-c2cnc3nc(N4CCC(N5CCCCC5)CC4)sc3c2)cn1`, the inhibition at 10 µM in data set [2] is 20%. Further, the Activity in data set [3] worked out at 45%. The same compound showed an inhibition constant Ki in data set [4] of 0.02 µM.

Regarding `CC(=O)c1cccc(-c2cc3sc(N4CCC(N5CCCCC5)CC4)nc3cn2)c1`, the inhibitory constant (Ki) in [1] was 0.08 µM. `CC(=O)Nc1cnc2nc(N3CCC(N4CCCCC4)CC3)sc2c1`: the Ki in data set [1] worked out at 0.031 µM. As to `c1cc2sc(N3CCC(N4CCCCC4)CC3)nc2cn1`, the inhibitory constant (Ki) in data set [1] came to 0.128 µM.

The compound `Fc1cc(-c2cc3sc(N4CCC(N5CCCCC5)CC4)nc3cn2)ccn1` showed an inhibition at 10 µM in [2] of 85%. On to `COc1cccc(-c2cc3sc(N4CCC(N5CCCCC5)CC4)nc3cn2)c1`, for which, in data set [1], the Ki stood at 0.23 µM. The same measure, in the same setting: under `Oc1ccc(-c2cc3sc(N4CCC(N5CCCCC5)CC4)nc3cn2)cc1` stands 0.213 µM. As for `COc1cc(-c2cc3sc(N4CCC(N5CCCCC5)CC4)nc3cn2)ccn1`, in [2], the inhibition at 10 µM was 91%. Take `Fc1ccc(-c2cc3sc(N4CCC(N5CCCCC5)CC4)nc3cn2)cn1`: the area under the curve AUC(0-t) at 6 h in data set [5] was 1.07 µg·h/mL. Moreover, the peak concentration (Cmax) in [6] came out at 0.234 µg/mL; in data set [7], 0.033 µg/mL. In addition, the AUC(0-t) at 24 h in [8] was determined as 0.624 µg·h/mL. For the same compound, the Activity in data set [3] is listed as 95%. In [4], the Ki stood at 0.089 µM. For the compound `Brc1cnc2nc(N3CCC(N4CCCCC4)CC3)sc2c1`, the Ki in data set [1] was 0.141 µM. With `Nc1ccc(-c2cnc3nc(N4CCC(N5CCCCC5)CC4)sc3c2)cn1`, the Activity in [3] is listed as 3%. For `N#Cc1cc(-c2cc3sc(N4CCC(N5CCCCC5)CC4)nc3cn2)ccc1F`, the inhibition constant (Ki) in [1] was determined as 0.046 µM. On the same count and under the same terms, under `Nc1cc2sc(N3CCC(N4CCCCC4)CC3)nc2cn1` stands 0.073 µM; under `N#Cc1cc2sc(N3CCC(N4CCCCC4)CC3)nc2cn1`, 0.035 µM.

`Clc1cc2sc(N3CCC(N4CCCCC4)CC3)nc2cn1` came in with an AUC(0-t) at 6 h in data set [5] of 0.056 µg·h/mL. This compound yielded a Kp at 96 h in [9] of 4.52. Further, the inhibition at 10 µM in data set [2] was 59%. The compound also returned a Ki in data set [4] of 0.075 µM. In [10], this compound registered an Activity of 80%. `c1ncc(-c2cnc3nc(N4CCC(N5CCCCC5)CC4)sc3c2)cn1` displayed an inhibition at 10 µM in data set [2] of 30%. Besides, the Activity in [3] is recorded as 0%. Further, in data set [4], the inhibition constant Ki amounted to 0.066 µM. For `CCCN1CCN(c2nc3cnccc3s2)CC1`, the Kb in data set [11] was 0.0562 µM. For the compound `Nc1cnc2nc(N3CCC(N4CCCCC4)CC3)sc2c1`, the inhibition constant (Ki) in [1] is 0.079 µM. Consider `Clc1cnc2nc(N3CCC(N4CCCCC4)CC3)sc2c1`, for which the inhibition constant Ki in [1] stood at 0.125 µM.

In data set [3], `Oc1ccc(-c2cc3sc(N4CCC(N5CCCCC5)CC4)nc3cn2)cn1` came in with an Activity of 1%. Also, the Ki in [4] worked out at 0.02 µM.

Compound `Fc1ncccc1-c1cc2sc(N3CCC(N4CCCCC4)CC3)nc2cn1` came in with an inhibition at 10 µM in [2] of 88%. With `c1cnc2nc(N3CCC(N4CCCCC4)CC3)sc2c1`, the inhibitory constant (Ki) in [1] was 0.139 µM. For the compound `N#Cc1cnc2nc(N3CCC(N4CCCCC4)CC3)sc2c1`, the inhibition constant (Ki) in data set [1] worked out at 0.036 µM. `N#Cc1cc(-c2cnc3nc(N4CCC(N5CCCCC5)CC4)sc3c2)ccc1F` came in with an AUC(0-t) at 6 h in [5] of 0.339 µg·h/mL. `Oc1ccc(-c2cnc3nc(N4CCC(N5CCCCC5)CC4)sc3c2)cc1`: the Ki in [1] amounted to 0.059 µM.
